Only some compounds are listed: those with a hit (about 2.1% of all), similar ones and a draw of the others.
LMPTP inh – LMPTP phosphatase inhibitors, primary screen, biochemical, fluorescence intensity, uHTS; AID 651560, 2012; recombinant LMPTP-A, OMFP fluorogenic substrate; actives 0.22% (n = 360,000); Low molecular weight phosphotyrosine protein phosphatase (Homo sapiens), P24666; inhibition, % at 20 µM;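 active = compounds that cut the enzyme signal by at least half of the control window in the single-dose screen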;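 note: plate controls were DMSO wells with enzyme plus substrate for no effect and substrate without enzyme for full effect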
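Assay system: LMPTP-A, protein tyrosine phosphatase of low molecular weight / Medium: pH 6.0 Bis-Tris buffer with DTT and Triton X-100 / Schedule: 50 min enzyme reaction at room temperature, protected from light / Measured by: endpoint fluorescence intensity from OMFP dephosphorylation / Read-out basis: % inhibition relative to no-enzyme and uninhibited control wells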
STEP inh – STEP phosphatase inhibitors, primary screen, biochemical, fluorescence intensity, uHTS. recombinant STEP, OMFP fluorogenic substrate. Tyrosine-protein phosphatase non-receptor type 5 (Homo sapiens), P54829. inhibition, % at 20 µM. actives 0.25% (n = 360,000);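 active = inhibition at 20 µM, scaled per plate between control wells, above about 37%, limit read from the data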;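 note: 0% = DMSO with enzyme and substrate and 100% = substrate only without enzyme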
Target sequence (P54829 whole entry, looked up): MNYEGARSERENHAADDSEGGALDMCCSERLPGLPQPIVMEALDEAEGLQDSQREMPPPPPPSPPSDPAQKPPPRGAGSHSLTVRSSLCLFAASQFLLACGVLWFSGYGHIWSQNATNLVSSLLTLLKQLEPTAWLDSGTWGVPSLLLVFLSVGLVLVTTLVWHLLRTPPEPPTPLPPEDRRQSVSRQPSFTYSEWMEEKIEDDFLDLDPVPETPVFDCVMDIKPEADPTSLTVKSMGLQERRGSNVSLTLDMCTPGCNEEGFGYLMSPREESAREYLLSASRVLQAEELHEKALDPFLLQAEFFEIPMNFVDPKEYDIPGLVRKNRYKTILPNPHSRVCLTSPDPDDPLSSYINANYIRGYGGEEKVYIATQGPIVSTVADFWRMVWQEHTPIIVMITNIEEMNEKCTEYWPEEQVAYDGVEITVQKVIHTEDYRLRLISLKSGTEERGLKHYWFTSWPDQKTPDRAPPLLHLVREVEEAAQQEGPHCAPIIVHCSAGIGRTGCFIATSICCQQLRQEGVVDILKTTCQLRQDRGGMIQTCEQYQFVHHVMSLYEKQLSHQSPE
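medium = Bis-Tris buffer pH 6.0, 2.5 mM DTT, 0.005% Tween 20 | test system = STEP (striatal-enriched tyrosine phosphatase) enzyme, cell-free | measure = normalized % inhibition | compound dosing = 20 µM, 1% DMSO | also added = 25 µM OMFP | schedule = reaction 20 min, ambient temperature | measured by = fluorescence read at 480 nm ex / 540 nm em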
Scp1 inh – Scp-1 phosphatase inhibitors, primary screen, biochemical, colorimetric, uHTS. Carboxy-terminal domain RNA polymerase II polypeptide A small phosphatase 1 (Homo …. actives 0.88% (n = 340,000). Recombinant Scp1, phosphopeptide, malachite green phosphate absorbance. inhibition, % at 20 µM;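 active = inhibition above about 50% at 20 µM, limit read from the data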;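 note: plate controls were DMSO wells with enzyme for no effect and wells lacking enzyme for full effect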
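Assay system: SCP-1 catalytic fragment, aa 76-261 | Buffer or medium: Tris acetate buffer pH 5.5 with MgCl2 and Tween-20 | Compound: One concentration, 20 µM, with 1.0% DMSO | Also added: Phospho 17-mer peptide substrate | Signal: Absorbance at 630 nm | Incubation: 45 min enzyme reaction at room temperature | Measure: % inhibition of SCP-1 phosphate liberation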
GRK2 inh – compounds blocking aptamer binding on GRK2 – biochemical, human GRK2, bead flow cytometry, HTS, primary screen; Beta-adrenergic receptor kinase 1 (Homo sapiens), P25098; FAM-aptamer displacement from GRK2; inhibition of aptamer binding, % at 10 µM; actives 0.59% (n = 330,000);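 active = inhibition of aptamer binding above 40%, roughly 3 SD of noise, on plates passing a quality check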;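 note: median bead fluorescence of bound FAM aptamer so fluorescent compounds give negative values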
DNMT1 block – human DNMT1 methyltransferase inhibitors, primary screen, biochemical, molecular beacon, fluorescence, HinP1I cleavage, uHTS. inhibition (reported as % activation of signal), % at 10 µM. actives 0.83% (n = 360,000). DNA (cytosine-5)-methyltransferase 1 (Homo sapiens), P26358; in the data active = inhibition above about 50%
SUMO1-SIM PPI – modulators of SUMO1 protein-protein interactions, primary screen, biochemical, uHTS; SUMO1 binding to a labelled peptide, TR-FRET, 1 h; inhibition, % at 20 µM; actives 0.33% (n = 360,000); in the data active = inhibition above about 37%
GRK2 CP1 – GRK2 aptamer-displacing inhibitors, retest, confirmation, biochemical, cherry pick 1, bead flow cytometry | shares compounds with GRK2 inh | bead-bound GRK2, FAM-aptamer displacement | aptamer displacement, % at 10 µM | actives 4% (n = 2,000) | AID 504451, 2011;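 active = aptamer displacement above 40%, near three times the noise of non-fluorescent compounds, on plates passing quality checks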;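 note: negative values mostly reflect intrinsic compound fluorescence rather than true enhancement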
FAM quench CP1 – counter-screen for GRK2 aptamer inhibitors: fluorescent aptamer quenchers; shares compounds with GRK2 inh; Carboxyfluorescein RNA aptamer on beads, flow cytometry quenching; hits give low values; fluorescence response (% of DMSO), % at 10 µM; 2,000 tested, under 10 active;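 active = compounds that quench the bead-bound fluorescent RNA probe, cutting fluorescence to under half of the solvent control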;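 note: counterscreen run without GRK2 so only probe quenching by compound is measured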
Numbers without * were called inactive; / = no result shown.

SMILES | LMPTP inh | STEP inh | Scp1 inh | GRK2 inh | DNMT1 block | SUMO1-SIM PPI | GRK2 CP1 | FAM quench CP1
CC(Oc1ccc(Cl)cc1)c1ccnn1S(=O)(=O)c1ccccc1 (centres undefined) | 3 | 1 | -10 | 0 | -3 | -1 | / | /
COc1cccc(C2=NOC(C(=O)Nc3ccc(OC)c(OC)c3)C2)c1 (centres undefined) | 1 | 2 | -8 | 3 | -3 | 0 | / | /
Cc1nc(N(C)C2CCCCC2)c2nnn(Cc3ccc(F)cc3)c2n1 | 1 | 4 | / | / | 4 | 7 | / | /
CCOC(=O)c1nc(C)nc(Sc2n[nH]c(-c3ccccc3)n2)c1C | -2 | 1 | -11 | 3 | 1 | 1 | / | /
Cc1c(NC(=O)c2ccco2)cccc1-c1nc2cccnc2s1 | 1 | -2 | -5 | 46* | -9 | -2 | -1 | 98
O=C(NCc1ccccc1)C(C1CC1)n1c(-c2cccs2)nc2ccccc21 (centres undefined) | 0 | / | / | / | / | 5 | / | /
C[C@@H]1CN([C@H](C)CO)C(=O)CCCn2nncc2CO[C@H]1CN(C)Cc1ccccc1 | -3 | -2 | / | / | 1 | 3 | / | /
N=c1oc2cc(O)ccc2cc1C(=O)Nc1nc2ccccc2s1 | 6 | -1 | -5 | 30 | 6 | 0 | -2 | 94
Fc1cccc(F)c1/C=C/c1ccc2ccccc2n1 | 2 | 0 | -1 | 0 | 5 | -14 | / | /
CC(=O)OC[C@@H]1CN(Cc2ccccc2)C[C@H](n2cnc3c(N4CCN(c5ccccc5)CC4)ncnc32)O1 | 3 | 0 | / | / | -9 | 2 | / | /
CCOC(=O)C1=C(COC(=O)c2ccco2)NC(=O)NC1CC (centres undefined) | 0 | 3 | 0 | 83* | 3 | -26 | -2 | 101
COc1ccccc1S(=O)(=O)n1cc(Cc2ccccc2)c(N)n1 | 1 | 5 | -2 | 74* | 5 | 4 | -11 | 97
Cc1[nH]c2ccccc2c1C(=O)c1cc(Cc2ccccc2)sc1N | 1 | / | / | / | / | -3 | / | /
OC1(c2cccc(C(F)(F)F)c2)CCN(Cc2nnnn2CCc2ccccc2)CC1 | 3 | -2 | -4 | 1 | -4 | -1 | / | /
O=C1S/C(=C\C=C\c2ccco2)C(=O)N1c1ccc(O)cc1 | 18 | 0 | 0 | 4 | 17 | -7 | / | /
CCOc1ccc(C(C)NC(=O)C2CCCC2)cc1 (centres undefined) | 0 | -2 | -12 | 0 | 4 | -1 | / | /
Cc1ccc2c(c1)C(c1ccc(N3CCOCC3)cc1)=NNC(c1cccs1)=N2 | 3 | -2 | -5 | 100* | -8 | -5 | 2 | 97
COCCN1C[C@@H](CO)O[C@@H](n2cnc3c(NCCO)ncnc32)C1 | -2 | 1 | / | / | 2 | -4 | / | /
CCCCc1nnc(NC(=O)CCS(=O)(=O)c2ccc(Cl)cc2)s1 | -1 | 2 | 1 | 3 | 2 | 7 | 1 | 92
CC(C)(C)NC(=O)COC(=O)CCC(=O)c1ccc(F)cc1 | -1 | -2 | -7 | 99* | 0 | 1 | 0 | 101

Bioassay records as filed in PubChem BioAssay.
